Screens deposited in PubChem BioAssay by Broad Institute.
DENV2 CPE rescue = DENV2-induced cell death inhibition. DENV2-infected cells, cytopathic effect rescue, plate reader. CPE inhibition, % at 9.99 µM. hit rate 1.7% among 350,000; in the data active = CPE inhibition above about 20%, passing the limit was not always enough; tested in BHK-21 cells;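 note: 0% = median of neutral control wells and 100% = median of positive control wells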
C2C12 statin = suppression of simvastatin myotoxicity; AID 602340; rescue of ATP level, % at 7.49 µM; hit rate 0.78% among 330,000; C2C12 myotubes + simvastatin, ATP luminescence, 48 h; scaled: DMSO 0, geranylgeraniol control 100;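 active = mean ATP rescue above about 67%, or every replicate alone reaching that limit, limit read from the data, passing the limit was not always enough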;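 note: myotubes were challenged with 10 µM simvastatin during compound exposure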
FGF22 binding = FGF22 (human) thermal shift binding; AID 651658; activity (Tm shift, normalised), % at 9.99 µM; recombinant FGF22 thermal shift, SYPRO orange fluorescence; percent of sucrose octasulfate shift, DMSO zero; hit rate 1.5% among 340,000; Q9HCT0;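 active = mean Tm shift, scaled 0 neutral to 100 positive control, at about 1.3% or above, every replicate too, limit read from the data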
Target sequence (Q9HCT0 whole entry, looked up): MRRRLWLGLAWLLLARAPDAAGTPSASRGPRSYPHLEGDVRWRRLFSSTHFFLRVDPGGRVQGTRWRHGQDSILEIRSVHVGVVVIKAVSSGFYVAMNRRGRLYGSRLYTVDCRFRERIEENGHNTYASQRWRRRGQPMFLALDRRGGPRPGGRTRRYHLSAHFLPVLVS
Xi reactivation = reactivates the inactive X chromosome in mouse fibroblasts | hit rate 0.055% among 360,000 | XiGFP mouse fibroblasts, % GFP-positive cells imaging, 3 d; cells co-treated with 5-aza-dC sensitizer; scaled so ellipticine positive control = 100% | activation, % at 7.58 µM;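 active = mean normalized replicate activation at least 10% and every replicate at or above 10%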;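 note: 0% = median of on-plate neutral control wells and 100% = ellipticine 6 µM median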
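Schedule: 3 d treatment, 15 min room-temperature fixation; system: 68-5-11 XiGFP fibroblast line; buffer or medium: DMEM plus 5-aza-dC sensitizer; control set: ellipticine 6 µM positive control; compound: one concentration, pinned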
E-selectin induc = induces E-selectin expression in human endothelial cells; P16581; HUVEC E-selectin immunofluorescence imaging; normalized: neutral wells 0, TNF-alpha wells 100; activation, % at 7.58 µM; hit rate 0.37% among 260,000;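 active = mean E-selectin-positive cell signal at least 10% of the positive control, reached in at least 60% of replicates, without over 20% cell loss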
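Assay system: HUVEC primary endothelial cells. Input: 3,000 HUVEC seeded per well. Doses: one compound dose added by pin transfer. Read-out basis: % PE-positive cells. Benchmarks: TNF-alpha high, DMSO low. Detection: immunofluorescence imaging. Buffer or medium: EGM-2, gelatin.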
PglD DTNB = blocks C. jejuni PglD acetyltransferase activity; hit rate 0.098% among 360,000; inhibition, % at 12.5 µM; purified PglD enzyme, DTNB colorimetric CoA detection; AID 602405; in the data active = inhibition above about 16%, passing the limit was not always enough
Numbers without * were called inactive. Sampled rows, rich in hits. Any-hit rate of the full collection: about 3.3%.

`C[C@H](CO)N1C[C@H](C)[C@@H](CN(C)C(=O)Nc2ccc(C(F)(F)F)cc2)Oc2ccc(NC(=O)Cn3cnnn3)cc2CC1=O` gave DENV2 CPE rescue -4, C2C12 statin -20, FGF22 binding 0, Xi reactivation -1, E-selectin induc -7 and PglD DTNB 18*.
Screening COc1cccc(OC)c1OCCCSc1nc(C)cc(=O)[nH]1 returned C2C12 statin -2.
Screening Cc1ccccc1S(=O)(=O)N1CC(=O)N2[C@H](CO)[C@@H](c3ccc(C#CCC(C)C)cc3)[C@@H]2C1 returned DENV2 CPE rescue 5, Xi reactivation 0 and E-selectin induc 0.
For CC1=CC2=NC(=O)CC(C)(C(=O)N(CC(=O)NC3CCCC3)Cc3ccccc3)N2C=C1 (stereo not given) the results were DENV2 CPE rescue -5, C2C12 statin 26, FGF22 binding 0, Xi reactivation 0, E-selectin induc 41* and PglD DTNB -4.
For CN(CCOC(=O)c1cccc(F)c1)Cc1ccccc1 the results were DENV2 CPE rescue 8, FGF22 binding 43* and Xi reactivation 0.
`CN1CCN(C(=O)C[C@H]2C[C@@H]3c4cc(NC(=O)c5cccnc5)ccc4O[C@@H]3[C@@H](CO)O2)CC1` gave DENV2 CPE rescue 5, C2C12 statin -1, FGF22 binding 0, Xi reactivation 0, E-selectin induc 0 and PglD DTNB 10.
Screening O=C(Nc1cccs1)NC1CCCC1 returned C2C12 statin 109* and PglD DTNB 5.
O=C(CSc1nnc(NC(=O)c2ccco2)s1)Nc1cccc(F)c1 was read as DENV2 CPE rescue 8, C2C12 statin 6, FGF22 binding 0, Xi reactivation 0, E-selectin induc 4 and PglD DTNB -6.
C[C@H]1CCCCO[C@H](CN(C)C(=O)Nc2cccc3ccccc23)[C@@H](C)CN([C@@H](C)CO)C(=O)c2cc(NC(=O)Nc3ccc4c(c3)OCO4)ccc2O1 was read as DENV2 CPE rescue 5, C2C12 statin 66*, FGF22 binding 12*, Xi reactivation -1, E-selectin induc 0 and PglD DTNB -5.
CCCCCn1c(N2CCC(C(N)=O)CC2)nc2c1c(=O)[nH]c(=O)n2C was read as C2C12 statin 107* and PglD DTNB 7.
Screening Cc1ccc(Nc2nc(N)c3ccccc3n2)cc1Cl returned DENV2 CPE rescue 8, C2C12 statin -43, FGF22 binding 2.2*, Xi reactivation 0, E-selectin induc 1 and PglD DTNB 1.
`C[C@@H]1CN([C@@H](C)CO)C(=O)c2cc(NS(=O)(=O)c3cccs3)ccc2O[C@@H](C)CCCCO[C@H]1CN(C)Cc1ccc2c(c1)OCO2` gave DENV2 CPE rescue 37*, FGF22 binding 0, Xi reactivation 0, E-selectin induc 0 and PglD DTNB 3.
For O=C(NCCNc1ccc([N+](=O)[O-])cc1C(F)(F)F)c1ccccc1 the results were DENV2 CPE rescue -9, FGF22 binding 43* and Xi reactivation 0.
Screening COc1ccc(NC(=O)N(C)C[C@H]2OCCCC[C@@H](C)Oc3ccc(NC(=O)NC(C)C)cc3C(=O)N([C@H](C)CO)C[C@H]2C)cc1 returned DENV2 CPE rescue -5, FGF22 binding 1, Xi reactivation 0, E-selectin induc 0 and PglD DTNB 0.
For CCC(=O)N(C)C[C@H]1Oc2cc(-c3ccccc3)ccc2S(=O)(=O)N([C@@H](C)CO)C[C@@H]1C the results were DENV2 CPE rescue 10, C2C12 statin -8, FGF22 binding 0, Xi reactivation 0, E-selectin induc 0 and PglD DTNB 2.
Screening C[C@@H]1CN([C@@H](C)CO)C(=O)c2cc(NC(=O)Nc3cccc4ccccc34)ccc2O[C@@H]1CN(C)C(=O)Nc1ccc2c(c1)OCO2 returned DENV2 CPE rescue -5, C2C12 statin -10, FGF22 binding 0, Xi reactivation 0, E-selectin induc 0 and PglD DTNB 0.
CO[C@@H]1CC[C@@H]2CCOc3c(C#N)cccc3C(=O)N(C)[C@@H](C)C(=O)N(C)C[C@@H]1O2 was read as DENV2 CPE rescue -2, C2C12 statin -5, FGF22 binding 0, Xi reactivation 0, E-selectin induc 0 and PglD DTNB 5.
